Laboratory results as given in the EternaBench riboswitch data.

System: MS2 coat protein
Assay: apparent Kd, MS2 coat protein; higher = weaker binding; RNA-MaP array; FMN 200 µM where present
Method in brief: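 On Illumina sequencing-chip clusters, designs were transcribed by stalled E. coli RNA polymerase and titrated with SNAP-549-labelled MS2 coat protein (0.7 or 1.5 nM, doubling to 3 µM), without and then with constant ligand, in 100 mM Tris-HCl pH 7.5, 80 mM KCl, 4 mM MgCl2, BSA, DTT, yeast tRNA and Tween-20. Apparent Kd is the median of filtered per-cluster curve fits to green signal normalised to red-channel RNA signal and control-cluster median Fmax.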

[1] = designed as: ON switch for flavin mononucleotide, no ligand
[2] = ligand present: flavin mononucleotide, designed as: ON switch for flavin mononucleotide
[3] = designed as: OFF switch for flavin mononucleotide, no ligand
[4] = ligand present: flavin mononucleotide, designed as: OFF switch for flavin mononucleotide

AAAAGACAUGAGGAUCACCCAUGUCUUCGGACAUGAGGAUAUGUACAGACUUCGGUCUGUACAGAAGGCAUGUAAA
apparent Kd [1]: 42.9 nM | apparent Kd [2]: 17 nM

AGGUACAUCGGAGGAUAUCAUGUAAAUACAUGAGGAUCACCCAUGUCGAUGGAGACAUCGGAGAUUGAGAAGGCCGAUGUACCG
apparent Kd [1]: 152 nM | apparent Kd [2]: 8.62 nM

CCUUUAAAGAUCCAAAAUUUCAACAUGAGGAUCACCCAUGUGCAGGAUAUCGUGCCAGUGAUGUACGAGAAGGGCAGACUCUGC
apparent Kd [3]: 119 nM | apparent Kd [4]: 149 nM

UUGGUUGUCGUAGGAUAUGUAGGAUAUUCCUACAUGAGGAUCACCCAUGUUCGCAUGGAAGAAGGACGGAAGGACGAUGACCAU
apparent Kd [1]: 317 nM | apparent Kd [2]: 109 nM

ACAUGAUACUAGGAUAUCAGCAUACUUCAAUGUUGAGAAGGAGUAACAUGAGGAUCACCCAUGUAUCCAACAUG
apparent Kd [3]: 46.9 nM | apparent Kd [4]: 219 nM

AGAAACUACGAGAAGGACAUGUGGUCCUUCAAAAACAUGAGGAUCACCCAUGUAGGAUAUCGUAGUUUCAGGAUCGUGAGAUCA
apparent Kd [3]: 37.6 nM | apparent Kd [4]: 22.8 nM

AGGGAGUUAGGAUAUGCUGCUCGUCACUUGCGUGAUGAGUAGCAGAAGGAACAUGAGGAUCACCCAUGUAAAAA
apparent Kd [3]: 31.2 nM | apparent Kd [4]: 30.3 nM

GGAUAGGACAGAGGAUAUACGUGCUAGAGAUACUAGCAAAAUUUCCUCACAUGAGGAUCACCCAUGUAGAAGGCUGUCCUAUAG
apparent Kd [3]: 16.7 nM | apparent Kd [4]: 432 nM

GUGCCUUGGGAGAAGGCAGUAUGCAAAGCAUUCUGAGGAUAUCCAUACCGGAAACGGACAUGAGGAUCACCCAUGUGGCACAAA
apparent Kd [1]: 18.5 nM | apparent Kd [2]: 7.52 nM

GGUCCAUCAUGAGGAUAUGGCACCUUAUUGGUGCCAGAAGGCAUGUCUCUUGACAUGAGGAUCACCCAUGUAAUAAAUUGGACC
apparent Kd [1]: 915 nM | apparent Kd [2]: 125 nM

ACAUGAGGAUCACCCAUGUAAAAUGAAGAAGGUAUAUACUUGAGGAUCACCCAUGUACAUGGGAGUAAGGAUAUUCUAAUAAUU
apparent Kd [1]: 13.2 nM | apparent Kd [2]: 11.3 nM

UAUAUUUAUGUAGGAUAUGGUAUAUAAAAUAUACCAGAAGGACAUGAGGAUCACCCAUGUAUGAAAUUCCAUAAUAACCGUGUA
apparent Kd [3]: 11.1 nM | apparent Kd [4]: 12.2 nM

CUAAAUCAUGUAGGAUAUGCAUGGCGAAGCUACGCAGAAGGACAUGAGGAUCACCCAUGUCUGUCCGACAGCGUACUGUCGGAC
apparent Kd [3]: 19.6 nM | apparent Kd [4]: 112 nM

UUUUAACAUGAGGAUCACCCAUGUGAGGAUAUCGAAAUUUAUAUUAAUAUUAAUUAUACGAGAAGGCACAUUUU
apparent Kd [3]: 83.6 nM | apparent Kd [4]: 82.8 nM

AGCGAGAUAGGCAAGGAUAUGCUGGGUUUCACAUGAGGAUCACCCAUGUCAUUGGUUAUGUCCGAGCAGAAGGUGCAUUCUCUUU
apparent Kd [1]: 338 nM | apparent Kd [2]: 47.2 nM

GGAAGACAAAGUCUUCCAUUACGAACAUGAGGAUCACCCAUGUAGGAUAUGCUACUCAAAGAGUAGCAGAAGGACAUGUGUCUU
apparent Kd [3]: 27.4 nM | apparent Kd [4]: 120 nM

AUGCCGUGCAGAGCGCGACGGCGAACAUGAGGAUCACCCAUGUAGGAUAUACUACACAAAGUGUAGUAGAAGGACGUGCGACAA
apparent Kd [3]: 24.6 nM | apparent Kd [4]: 38.6 nM

GUUGUUACUGAGGAUAUUAUUUUAUUCGACUGAUAAGAAGGCAGUACAUGAGGAUCACCCAUGUGGGUAGCCAG
apparent Kd [3]: 27.9 nM | apparent Kd [4]: 170 nM

GGAUAGGACAGAGGAUAUACGUGCUAGAGAUACUAGCAAAAUUUCCUGACAUGAGGAUCACCCAUGUAGAAGGCUGUCCUAUCG
apparent Kd [3]: 7.22 nM | apparent Kd [4]: 15.5 nM

ACUUGUUACUUAUUCAUUGAUUUGUAGGAUAUACGUACAUGAGGAUCACCCAUGUUACAUGUUAUGUAGAAGGACAUCUAAUUU
apparent Kd [3]: 12.2 nM | apparent Kd [4]: 12.6 nM

ACAGUUGGUAGGCCCUCGGAACAUGAGGAUCACCCAUGUAAGGAGGAUAUGCCCGGUACCCGCUGGCAGAAGGCCUUAUAAGAA
apparent Kd [3]: 8.8 nM | apparent Kd [4]: 44.9 nM

GCACUGGAUGUAGGAUAUCAGGACGAUAAGUCCUGAGAAGGACAUGAGGAUCACCCAUGUAACUCAAACCAGUGCUAUAAUAUA
apparent Kd [3]: 16.2 nM | apparent Kd [4]: 27.2 nM

GAUCCACAUGAGGAUCACCCAUGUGAGGAUAUGAUACUAUGUACUUCGGUACAUAGUAUCAGAAGGCACAGGUC
apparent Kd [3]: 51.4 nM | apparent Kd [4]: 160 nM

GUCGGAAACGACAAAGUAGCAUAGGAGGAUAUUCAUCCUCACAUGAGGAUCACCCAUGUAAAUUGGGAGAAGGCCUAUGCUACA
apparent Kd [1]: 515 nM | apparent Kd [2]: 301 nM

GAGCAGGUAAUAAAGUAGAAAUACAUGAGGAUCACCCAUGUAUAGGAUAUCGUCAGGAAUACUGACGAGAAGGAUACAUCCUGC
apparent Kd [3]: 14.2 nM | apparent Kd [4]: 18.1 nM

GGUAUGCAGCAGGAUAUCCAUCCGCGGUAUGGUGGAGAAGGGCUGACAUGAGGAUCACCCAUGUGCGUCCUAGG
apparent Kd [3]: 32.8 nM | apparent Kd [4]: 87.6 nM

AGCUAGUCAGGAUAUACGCAAACGAACGAAGCAGUGAAGGGACAUGAGGAUCACCCAUGUAGAAGGGACUAGCA
apparent Kd [3]: 24.5 nM | apparent Kd [4]: 140 nM
